{"data": "Experimental data gathered from unrelated publications", "ABHD6": "Monoacylglycerol lipase ABHD6 (ABHD6, Homo sapiens, UniProt Q9BV23)", "Oprm1": "Mu-type opioid receptor (Oprm1, Rattus norvegicus, UniProt P33535)", "note": "Protocols differ between the studies behind these lines."}
{"SMILES": "CNC(=O)c1cccc(-c2ccc(O[C@H]3O[C@H](CO)[C@@H](O)[C@H](O)[C@@H]3O)cc2)c1", "target": "Type 1 fimbrin D-mannose specific adhesin, N-terminal domain (fimH, Escherichia coli K-12, UniProt P08191)", "effect on": "binding", "technique": "BLI", "measurement": "Kd", "value": "0.01 nM"}
{"SMILES": "CN(C(=O)Oc1nsnc1N1CCOCC1)C1CCCCCCC1", "target": "ABHD6", "effect on": "enzyme activity", "mode": "inhibitor", "technique": "fluorescence", "setting": "lysate", "measurement": "IC50", "value": "44 nM"}
{"SMILES": "Cc1ccc(Cc2ccc3c(c2)CN(C(=O)[C@@H](N)Cc2c(C)cc(O)cc2C)CC3)cc1", "target": "Oprm1", "effect on": "ligand displacement", "technique": "radioligand", "setting": "cell membranes", "measurement": "Ki", "value": "114 nM"}
{"SMILES": "CC(=O)N[C@@H](CO)C(=O)N[C@@H](Cc1ccccc1)C(=O)N[C@@H](CCC(=O)O)C(=O)N[C@@H](Cc1ccccc1)C(=O)N1CCC[C@H]1C(=O)N1CCC[C@H]1C(=O)N1CCC[C@H]1C(=O)N1CCC[C@H]1C(=O)N[C@H](C(=O)N[C@@H](CCC(=O)O)C(=O)N[C@@H](CC(=O)O)C(=O)N[C@@H](CCC(=O)O)C(=O)N[C@@H](CC(C)C)C(N)=O)[C@@H](C)O", "target": "Vasodilator-stimulated phosphoprotein (VASP, Homo sapiens, UniProt P50552)", "effect on": "binding", "technique": "fluorescence", "measurement": "Kd", "value": "19000 nM"}
{"SMILES": "CN(C(=O)Oc1nsnc1N1CCCCC1)C1CCCCCC1", "target": "ABHD6", "effect on": "enzyme activity", "mode": "inhibitor", "technique": "fluorescence", "setting": "lysate", "measurement": "IC50", "value": "42.7 nM"}
{"SMILES": "O=C(COc1ccc2cc(C(=O)Nc3ccccc3)ccc2c1)NCc1ccc(OP(=O)(O)O)c(OP(=O)(O)O)c1", "target": "Signal transducer and activator of transcription 6, SH2 (Homo sapiens, UniProt P42226)", "effect on": "ligand displacement", "technique": "FP", "measurement": "Ki", "value": "3470 nM"}
{"SMILES": "C[C@H](N)Cn1ncc2ccc3c(c21)CCCO3", "target": "D(4) dopamine receptor (DRD4, Homo sapiens, UniProt P21917, del265-296)", "effect on": "ligand displacement", "technique": "radioligand", "measurement": "IC50", "value": "> 100000 nM"}
{"SMILES": "C[C@@H](NC(=O)C[C@@H](N)Cc1ccc(O)cc1)C(=O)NCC(=O)N[C@@H](Cc1ccccc1)C(=O)NNC(=O)[C@H](Cc1ccccc1)NC(=O)CNC(=O)[C@@H](C)NC(=O)C[C@@H](N)Cc1ccc(O)cc1", "target": "Oprm1", "effect on": "ligand displacement", "technique": "radioligand", "measurement": "IC50", "value": "135 nM"}
{"SMILES": "Cc1ccc(N(C)C(=O)Oc2nsnc2N2CCCCC2)cc1", "target": "ABHD6", "effect on": "enzyme activity", "mode": "inhibitor", "technique": "fluorescence", "setting": "lysate", "measurement": "IC50", "value": "150 nM"}
{"SMILES": "CCCCOc1ccc(C(=O)CCN2CCCCC2)cc1", "target": "D(4) dopamine receptor (DRD4, Homo sapiens, UniProt P21917)", "effect on": "ligand displacement", "technique": "radioligand", "measurement": "IC50", "value": "4100 nM"}
{"SMILES": "COc1ccc(N(C)C(=O)Oc2nsnc2N2CCCCC2)cc1", "target": "ABHD6", "effect on": "enzyme activity", "mode": "inhibitor", "technique": "fluorescence", "setting": "lysate", "measurement": "IC50", "value": "263 nM"}
{"SMILES": "O=C(Nc1cccc(-c2ccn3c(CC4CC4)nnc3c2C(F)(F)F)c1)c1ccc(S(=O)(=O)F)cc1", "target": "Metabotropic glutamate receptor 8 (GRM8, Homo sapiens, UniProt O00222)", "effect on": "calcium signal", "mode": "agonist", "measurement": "EC50", "value": "> 50100 nM"}
